GASC1 inh: inhibitors of human demethylase GASC-1 KDM4C | AID 720574 | inhibition, % at 12.5 µM | 96,000 tested, 0.15% active | GST-KDM4C 2-372, H3K9me3 peptide, LANCE TR-FRET;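 active = mean replicate inhibition above about 25%, with at least 55% of replicates also reaching it, limit read from the data, passing the limit was not always enough; inconclusive = only one of those two conditions met; inactive = neither condition met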
Target sequence (Q9H3R0 2-372 limits assumed): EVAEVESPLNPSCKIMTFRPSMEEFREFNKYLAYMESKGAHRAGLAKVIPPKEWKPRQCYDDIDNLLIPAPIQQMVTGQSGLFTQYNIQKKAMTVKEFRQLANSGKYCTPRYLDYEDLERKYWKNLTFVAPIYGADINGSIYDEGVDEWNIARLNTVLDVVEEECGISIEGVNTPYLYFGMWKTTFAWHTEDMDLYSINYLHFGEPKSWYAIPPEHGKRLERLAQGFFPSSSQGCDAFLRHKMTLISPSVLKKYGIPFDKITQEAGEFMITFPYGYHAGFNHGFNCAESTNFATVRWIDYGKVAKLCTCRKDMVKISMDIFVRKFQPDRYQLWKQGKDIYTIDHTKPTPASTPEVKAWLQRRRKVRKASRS
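Assay system: GST-GASC-1 enzyme fragment 2-372 | Amount: 10 nM enzyme | Medium: HEPES buffer, pH 7.5, plus ascorbate | Reagent: H3K9me3 peptide substrate, Fe(II), 2-oxoglutarate | Doses: Single-point compound screen | Incubation: 30 min demethylation and 1 h detection at room temperature | Measured by: LANCE TR-FRET, excitation 340 nm, emissions 618 and 671 nm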
IDH1 R132H inh: IDH1 R132H (human) inhibition; O75874; IDH1 R132H reductase, diaphorase/resazurin fluorescence, 60 min; inhibition, % at 10 µM; 70,000 tested, 0.18% active; AID 624101; in the data active = inhibition above about 34%; inconclusive = no clear call, values can overlap the other calls; inactive = below about 11%
T cruzi growth-1: inhibitors of T. cruzi proliferation | inhibition, % at 8.34 µM | T. cruzi beta-gal in NIH3T3, GalScreen luminescence, 90 h | 77,000 tested, 5.9% active;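 active = mean inhibition above about 93%, with at least 55% of replicates each passing it, limit read from the data, passing the limit was not always enough; inconclusive = only one of those two conditions holds; inactive = neither condition holds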
T cruzi growth-2: inhibitors of T. cruzi proliferation; AID 651739; inhibition, % at 8.35 µM; T. cruzi beta-gal in NIH3T3, GalScreen luminescence, 90 h; 5,600 tested, 72% active; shares compounds with T cruzi growth-1;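 active = mean replicate inhibition above about 95% and at least 55% of replicates individually reaching it, limit read from the data; inconclusive = only one of the two criteria is met; inactive = neither criterion is met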
T cruzi growth-3: blocks T. cruzi growth in NIH3T3 host cells | inhibition, % at 2.09 µM | T. cruzi beta-gal in NIH3T3, GalScreen luminescence, 90 h | shares compounds with T cruzi growth-1 | 5,600 tested, 21% active;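 active = mean inhibition above about 95%, with at least 55% of replicates also reaching it, limit read from the data; inconclusive = meets just one of the two conditions; inactive = meets neither condition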
3T3 cytotox: NIH/3T3 (mouse) viability loss; shares compounds with T cruzi growth-1; NIH/3T3 viability, CellTiter-Glo ATP luminescence, 90 h; cytotoxicity (signal decrease), % at 8.35 µM; 5,600 tested, 14% active; AID 651742;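 active = mean signal decrease across replicates above about 35% based on untreated-well scatter, with enough replicates individually passing, limit read from the data; inconclusive = no rule stated though some were filed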
3T3 cytotox 2: kills mouse NIH/3T3 fibroblasts. shares compounds with T cruzi growth-1. NIH/3T3 viability, CellTiter-Glo ATP luminescence, 90 h. inhibition, % at 24.9 µM. 5,600 tested, 56% active. AID 651744;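 active = mean loss of cell viability signal at or above a set limit, and enough replicates individually reaching it; inconclusive = meets only the mean limit or only the replicate share; inactive = meets neither condition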
Large screens that a line does not name were inactive (follow-up assays come after a bar, where shown). Many of the other results were omitted from the sample, so hits are more common in it than they were.

CNC[C@@H]1OCCCC[C@@H](C)Oc2ccc(NC(=O)CCCN(C)C)cc2C(=O)N([C@H](C)CO)C[C@@H]1C	none (no result: IDH1 R132H inh)
O=C(CSc1ncnc2sc3c(c12)CCCCC3)Nc1ccc2c(c1)OCCO2	none (no result: GASC1 inh, T cruzi growth-1)
COc1ccc(S(=O)(=O)N(C)C[C@H]2OCCCC[C@@H](C)Oc3ccc(NC(=O)Nc4ccc(C(F)(F)F)cc4)cc3C(=O)N([C@@H](C)CO)C[C@H]2C)cc1	none (no result: IDH1 R132H inh)
COc1ccc(-c2nc(SCC(=O)Nc3ccc(Br)c(Cl)c3)n[nH]2)cc1	none (no result: GASC1 inh, T cruzi growth-1)
CNC[C@H]1OCCCC[C@H](C)Oc2ccc(NC(=O)Cc3ccccc3)cc2C(=O)N([C@H](C)CO)C[C@@H]1C	none (no result: IDH1 R132H inh)
C[C@@H]1CN([C@H](C)CO)C(=O)c2cccc(NC(=O)c3nc4ccccc4s3)c2O[C@H]1CN(C)Cc1ccc(-c2ccccc2)cc1	none
CCc1c(C)sc(NC(=O)c2cc(-c3cccnc3)nc3ccc(Cl)cc23)c1C(=O)N1CCOCC1	none (no result: GASC1 inh, T cruzi growth-1)
COc1ccc(NC(=O)Nc2ccc3c(c2)C(=O)N([C@H](C)CO)C[C@@H](C)[C@H](CN(C)C(=O)NC2CCCCC2)OCCCC[C@@H](C)O3)cc1	T cruzi growth-1 99.7 (no result: IDH1 R132H inh) | T cruzi growth-2 106.9 | T cruzi growth-3 inactive | 3T3 cytotox inactive | 3T3 cytotox 2 inactive
Cc1ccccc1S(=O)(=O)N1CCCCN2[C@H](C1)[C@@H](c1ccc(C#CCN(C)C)cc1)[C@@H]2CO	none (no result: IDH1 R132H inh)
C[C@@H]1CN([C@@H](C)CO)C(=O)c2cc(/C=C/c3ccccc3)cnc2O[C@H]1CN(C)C(=O)Cc1ccccn1	T cruzi growth-1 101 | T cruzi growth-2 103 | T cruzi growth-3 99 | 3T3 cytotox inactive | 3T3 cytotox 2 46
CO[C@@H](CN(C)S(=O)(=O)c1ccc(F)cc1)[C@@H](C)CN([C@@H](C)CO)S(=O)(=O)c1cccc(Cl)c1	T cruzi growth-1 109 | T cruzi growth-2 inactive | T cruzi growth-3 inactive | 3T3 cytotox inactive | 3T3 cytotox 2 53
O=C(N/N=C/c1ccc2ccccc2c1O)c1ccccn1	none (no result: GASC1 inh, T cruzi growth-1)
COc1ccc(NC(=O)N2CCCCN3[C@@H](CO)[C@H](c4ccc(-c5ccccc5F)cc4)[C@@H]3C2)cc1	none (no result: IDH1 R132H inh)
COc1ccccc1S(=O)(=O)N1CC[C@@H]2[C@H]1c1cc(-c3ccc(F)cc3)ccc1N(C)[C@H]2CO	none (no result: IDH1 R132H inh)
CCCC#Cc1ccc([C@@H]2[C@H]3CN(S(=O)(=O)CC)CCCCN3[C@H]2CO)cc1	none (no result: IDH1 R132H inh)
C[C@H]1CN([C@@H](C)CO)S(=O)(=O)c2ccc(-c3ccccc3)cc2O[C@H]1CN(C)CC1CC1	T cruzi growth-1 112 | T cruzi growth-2 inactive | T cruzi growth-3 inactive | 3T3 cytotox inactive | 3T3 cytotox 2 79
CN1c2ccc(-c3ccccc3F)cc2[C@H]2[C@H](CCN2C(=O)Cc2ccccn2)[C@@H]1CO	none (no result: IDH1 R132H inh)
CC(C)NC(=O)Nc1ccc2c(c1)C(=O)N([C@H](C)CO)C[C@H](C)[C@H](CN(C)C(=O)Nc1ccc(F)cc1)OCCCC[C@H](C)O2	T cruzi growth-1 96 | T cruzi growth-2 104 | T cruzi growth-3 inactive | 3T3 cytotox inactive | 3T3 cytotox 2 inactive
CC(C)NC(=O)Nc1ccc2c(c1)C(=O)N([C@@H](C)CO)C[C@@H](C)[C@H](CN(C)C(=O)Nc1ccc(F)cc1)OCCCC[C@@H](C)O2	none (no result: IDH1 R132H inh)
Cc1cccc(S(=O)(=O)N2CCCCN3[C@H](CO)[C@H](c4ccc(C#C[C@H](C)O)cc4)[C@@H]3C2)c1	none (no result: IDH1 R132H inh)
CCOc1ccccc1NC(=O)CN1C(=O)c2cccc3cccc1c23	none (no result: GASC1 inh, T cruzi growth-1)
CCc1cccc(C)c1NC(=O)CSc1n[nH]c(-c2ccccc2Cl)n1	none (no result: GASC1 inh, T cruzi growth-1)
Cc1ccc(NC(=O)CC2NCCNC2=O)cc1C (stereo not given)	none (no result: GASC1 inh, T cruzi growth-1)
Oc1c(C(Nc2cccnc2)c2ccc(Cl)cc2)ccc2cccnc12 (stereo not given)	none (no result: GASC1 inh, T cruzi growth-1)
O=C(C[C@H]1CC[C@H]2[C@@H](COC[C@@H](O)CN2C(=O)c2ccncc2)O1)NC1CCC1	none (no result: IDH1 R132H inh)
CO[C@H]1CN(C)C(=O)c2cc(NC(=O)C3CCCCC3)ccc2OC[C@H](C)NC[C@H]1C	T cruzi growth-1 107 | T cruzi growth-2 inactive | T cruzi growth-3 inactive | 3T3 cytotox inactive | 3T3 cytotox 2 inactive
C[C@H]1CN([C@@H](C)CO)C(=O)c2cccc(NC(=O)c3ccncc3)c2O[C@H]1CN(C)Cc1ccc2c(c1)OCO2	T cruzi growth-1 97 | T cruzi growth-2 108 | T cruzi growth-3 inactive | 3T3 cytotox inactive | 3T3 cytotox 2 inconclusive
CC(C)(O)C#Cc1ccc([C@@H]2[C@@H](CO)N3CCCCN(Cc4ccccc4F)C[C@@H]23)cc1	none (no result: IDH1 R132H inh)
CO[C@@H]1CN(C)C(=O)c2cc(NC(=O)c3ccccc3F)ccc2OC[C@H](C)N(C(=O)c2ccccc2F)C[C@H]1C	none
O=C(CSc1n[nH]c(-c2ccc(Cl)cc2)n1)Nc1ccc(F)c(Cl)c1	none (no result: GASC1 inh, T cruzi growth-1)
C[C@H](CO)N1C[C@H](C)[C@@H](CN(C)Cc2ccc(F)cc2)Oc2cc(C#CCN(C)C)ccc2S1(=O)=O	none
Cc1cc(OCC(=O)Nc2cc(-c3nc4ccccc4o3)ccc2C)ccc1Cl	none (no result: GASC1 inh, T cruzi growth-1)
